Assay results reported in ChEMBL document CHEMBL5724801, “EUbOPEN Chemogenomics Library - Multiplex” (2024).
Values joined by “and” are separate entries in the source; they are usually repeats but may differ in a detail not shown here. Equal values may be shown once.

Tested on: HEK-293T
Assay: Multiplex assay against HEK293T
Assay type: toxicity, cell-based
Conditions: human
In short: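 Four dyes were applied at seeding to live cells: Hoechst33342, BioTracker Green Microtubule Cytoskeleton Dye, MitoTracker Red and Annexin V Alexa Fluor 680. Imaging after compound addition used a CQ1 microscope at 37°C and 5% CO2. CellPathfinder machine-learning gating then sorted cells into Hoechst high-intensity objects or normal cells, normal cells into healthy, pyknosed or fragmented nuclei, and pyknosed cells into mitotic or apoptotic, with tubulin, mitochondrial-mass and membrane-permeability phenotypes given as per cents of healthy-nucleus cells.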

[1] = 12 h, 1 µM, compound concentration 1 uM
[2] = 12 h, 10 µM, compound concentration 10 uM
[3] = 24 h, 1 µM, compound concentration 1 uM
[4] = 24 h, 10 µM, compound concentration 10 uM
[5] = 48 h, 1 µM, compound concentration 1 uM
[6] = 48 h, 10 µM, compound concentration 10 uM

For `CC(N)C1CCC(C(=O)Nc2ccncc2)CC1` (stereo not given), the “Population Apoptotic (%)” value [1] was 7.48% and 4.2%, the “Population Fragmented Nuclei (%)” value [1] was 1.19% and 1.23% and the “Population Healthy Nuclei (%)” value [1] was 63.72% and 25.31%. The “Population Hoechst High Intensity Objects (%)” value [1] was 0.48% and 0%, the “Population Membrane Permeable-Phenotype (%)” value [1] was 0% and the “Population Mitotic Cells (%)” value [1] was 92.52% and 95.8%. The “Population Normal (%)” value [1] was 99.52% and 100%, the “Population Pyknosed Nuclei (%)” value [1] was 35.08% and 73.46% and the “Total Cell Count” value [1] was 421 and 162. For the same compound, the “Population Fragmented Nuclei (%)” value [2] was 1.2% and 1.9%, the “Population Healthy Nuclei (%)” value [2] was 60.28% and 29.75% and the “Population Hoechst High Intensity Objects (%)” value [2] was 0%. The “Population Membrane Permeable-Phenotype (%)” value [2] was 0.99% and 4.26%, the “Population Mitochondria Different-Phenotype (%)” value [2] was 27.81% and 17.02% and the “Population Mitotic Cells (%)” value [2] was 96.37% and 83.33%. For the same compound, the “Population Normal (%)” value [2] was 100%, the “Population Pyknosed Nuclei (%)” value [2] was 38.52% and 68.35% and the “Population Apoptotic (%)” value [3] was 2.15% and 8.97%. The “Population Fragmented Nuclei (%)” value [3] was 1.77% and 1.69%, the “Population Healthy Nuclei (%)” value [3] was 83.28% and 54.49% and the “Population Hoechst High Intensity Objects (%)” value [3] was 0.16% and 1.11%. The “Population Membrane Permeable-Phenotype (%)” value [3] was 0.97% and 3.09%, the “Population Mitochondria Different-Phenotype (%)” value [3] was 6.76% and 5.15% and the “Population Mitotic Cells (%)” value [3] was 97.85% and 91.03%. The “Population Normal (%)” value [3] was 99.84% and 98.89%, the “Population Pyknosed Nuclei (%)” value [3] was 14.95% and 43.82% and the “Population Tubulin-Different-Phenotype (%)” value [3] was 6.56% and 4.12%. For the same compound, the “Population Apoptotic (%)” value [4] was 4.95% and 13.95%, the “Population Fragmented Nuclei (%)” value [4] was 1.78% and 1.58% and the “Population Healthy Nuclei (%)” value [4] was 73.29% and 53.16%. The “Population Hoechst High Intensity Objects (%)” value [4] was 0% and 0.52%, the “Population Membrane Permeable-Phenotype (%)” value [4] was 0.19% and 2.97% and the “Population Mitochondria Different-Phenotype (%)” value [4] was 6.17% and 6.93%. For the same compound, the “Population Mitotic Cells (%)” value [4] was 95.05% and 86.05%, the “Population Normal (%)” value [4] was 100% and 99.48% and the “Population Pyknosed Nuclei (%)” value [4] was 24.93% and 45.26%. For the same compound, the “Population Tubulin-Different-Phenotype (%)” value [4] was 3.36% and 1.98%, the “Population Apoptotic (%)” value [5] was 7.52% and 3.77% and the “Population Fragmented Nuclei (%)” value [5] was 2.72% and 1.86%. The “Population Healthy Nuclei (%)” value [5] was 86.94% and 78.44%, the “Population Hoechst High Intensity Objects (%)” value [5] was 0% and 0.74% and the “Population Membrane Permeable-Phenotype (%)” value [5] was 3.76% and 2.84%. For the same compound, the “Population Mitochondria Different-Phenotype (%)” value [5] was 10.11% and 9.95%, the “Population Mitotic Cells (%)” value [5] was 92.48% and 96.23% and the “Population Normal (%)” value [5] was 100% and 99.26%. The “Population Pyknosed Nuclei (%)” value [5] was 10.34% and 19.7%, the “Population Fragmented Nuclei (%)” value [6] was 1.32% and 1.83% and the “Population Healthy Nuclei (%)” value [6] was 88.05% and 71.1%. The “Population Hoechst High Intensity Objects (%)” value [6] was 0% and 0.91%, the “Population Membrane Permeable-Phenotype (%)” value [6] was 2.25% and 0.65% and the “Population Mitochondria Different-Phenotype (%)” value [6] was 9.07% and 6.45%. For the same compound, the “Population Mitotic Cells (%)” value [6] was 96.89% and 81.36%, the “Population Normal (%)” value [6] was 100% and 99.09% and the “Population Pyknosed Nuclei (%)” value [6] was 10.63% and 27.06%. For the same compound, the “Population Tubulin-Different-Phenotype (%)” value [6] was 0.3% and 9.68%.
In the case of `COc1ccc(CC(=O)NC(N/C(=N/C#N)Nc2cccc3ncccc23)C(C)(C)C)cc1OC` (stereo not given), the “Population Apoptotic (%)” value [1] is reported as 11.97% and 9.68%, the “Population Fragmented Nuclei (%)” value [1] is reported as 1.67% and 3.75% and the “Population Hoechst High Intensity Objects (%)” value [1] is reported as 0%. For the same compound, the “Population Membrane Permeable-Phenotype (%)” value [1] was 0.47% and 3.33%, the “Population Mitochondria Different-Phenotype (%)” value [1] was 42.45% and 26.67% and the “Population Mitotic Cells (%)” value [1] was 88.03% and 90.32%. For the same compound, the “Population Normal (%)” value [1] was 100%, the “Population Pyknosed Nuclei (%)” value [1] was 39.44% and 77.5% and the “Total Cell Count” value [1] was 360 and 160. For the same compound, the “Population Apoptotic (%)” value [2] was 8.97% and 14.85%, the “Population Fragmented Nuclei (%)” value [2] was 3.73% and 3.91% and the “Population Healthy Nuclei (%)” value [2] was 51.24% and 17.19%. The “Population Hoechst High Intensity Objects (%)” value [2] was 0.31% and 0%, the “Population Membrane Permeable-Phenotype (%)” value [2] was 0.61% and 9.09% and the “Population Mitochondria Different-Phenotype (%)” value [2] was 26.67% and 22.73%. For the same compound, the “Population Mitotic Cells (%)” value [2] was 91.03% and 85.15%, the “Population Normal (%)” value [2] was 99.69% and 100% and the “Population Pyknosed Nuclei (%)” value [2] was 45.03% and 78.91%. For the same compound, the “Total Cell Count” value [2] was 323 and 128, the “Population Apoptotic (%)” value [3] was 11.48% and 16.07% and the “Population Fragmented Nuclei (%)” value [3] was 1.83% and 3.87%. The “Population Healthy Nuclei (%)” value [3] was 75.87% and 34.25%, the “Population Hoechst High Intensity Objects (%)” value [3] was 0.36% and 0% and the “Population Membrane Permeable-Phenotype (%)” value [3] was 1.45% and 0%. For the same compound, the “Population Mitochondria Different-Phenotype (%)” value [3] was 14.46% and 11.29%, the “Population Mitotic Cells (%)” value [3] was 88.52% and 83.93% and the “Population Normal (%)” value [3] was 99.64% and 100%. For the same compound, the “Population Pyknosed Nuclei (%)” value [3] was 22.3% and 61.88%, the “Population Tubulin-Different-Phenotype (%)” value [3] was 13.49% and 12.9% and the “Population Apoptotic (%)” value [4] was 21.15% and 27.45%. For the same compound, the “Population Fragmented Nuclei (%)” value [4] was 2.03% and 2.01%, the “Population Healthy Nuclei (%)” value [4] was 74.55% and 29.53% and the “Population Hoechst High Intensity Objects (%)” value [4] was 0.22% and 0%. For the same compound, the “Population Membrane Permeable-Phenotype (%)” value [4] was 0.91% and 2.27%, the “Population Mitochondria Different-Phenotype (%)” value [4] was 18.73% and 22.73% and the “Population Mitotic Cells (%)” value [4] was 78.85% and 72.55%. For the same compound, the “Population Normal (%)” value [4] was 99.78% and 100%, the “Population Pyknosed Nuclei (%)” value [4] was 23.42% and 68.46% and the “Population Tubulin-Different-Phenotype (%)” value [4] was 20.54% and 18.18%. The “Total Cell Count” value [4] was 445 and 149, the “Population Apoptotic (%)” value [5] was 8.22% and 21.13% and the “Population Fragmented Nuclei (%)” value [5] was 2.43% and 3.09%. The “Population Healthy Nuclei (%)” value [5] was 87.12% and 60.31%, the “Population Hoechst High Intensity Objects (%)” value [5] was 0.07% and 0% and the “Population Membrane Permeable-Phenotype (%)” value [5] was 5.75% and 0%. The “Population Mitochondria Different-Phenotype (%)” value [5] was 13.8% and 32.48%, the “Population Mitotic Cells (%)” value [5] was 91.78% and 78.87% and the “Population Normal (%)” value [5] was 99.93% and 100%. The “Population Fragmented Nuclei (%)” value [6] was 2.78% and 2.07%, the “Population Healthy Nuclei (%)” value [6] was 86.6% and 61.14% and the “Population Hoechst High Intensity Objects (%)” value [6] was 0.1% and 0%. For the same compound, the “Population Membrane Permeable-Phenotype (%)” value [6] was 4.76% and 3.39%, the “Population Mitochondria Different-Phenotype (%)” value [6] was 22.86% and 38.98% and the “Population Mitotic Cells (%)” value [6] was 93.2% and 77.46%. The “Population Normal (%)” value [6] was 99.9% and 100%.
